Experimental data taken from the RNAGym collection of RNA variant scans (doi:10.1126/science.aae0568).
Fewer inactive variants are shown than the library holds.

B1: tRNA (parent)
chain: GUUCCGUUGGCGUAAUGGUAACGCGUCUCCCUCCUAAGGAGAAGACUGCGGGUUCGAGUCCCGUACGGAACG

Variants of: B1
Assay: yeast fitness relative to wild type (ratio to wild type); higher = fitter; tRNA-Arg(CCU), competitive growth, 37 C, YPD
Procedure, shortened: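 The tRNA-Arg(CCU) gene variants were made by chemical synthesis with a 3% per-site mutation rate at 69 sites and inserted at the native genomic locus of Saccharomyces cerevisiae. After pooling, the strains were competed in YPD at 37°C for 24 hours in six parallel replicates. Gene amplicons from the start population and each end population were read by 100-nucleotide paired-end sequencing, and Darwinian fitness relative to wild type was taken from genotype frequency changes. Genotypes needed ≥ 100 starting reads, and estimates < 0.5 were set to 0.5.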

First: GUUCCGUUGGGGUAAUGGUAACGCGUCUCCUUCCUAAGGAGAAGACUGCGGGUUCGAGUCGCGUACGGAACG [C11G C31U C61G]
Second: GUUCCGUUGGGGUAAUGGUAACGCGUCUCCCUCGUCAGGAGAAGACUGCGGGUUCGAGUCCCGUACGGAACG [C11G C34G A36C]
The yeast fitness of the first is higher: 0.64 for the first, at most 0.5 for the second.

GUUCCGUUGGGGUAAUGGUAACGCGUUACCCUCCUAAGGAGAAGACUGCGGAUUUGAGUCCCGUACGGAACG [C11G C27U U28A G52A C55U] and GUUCCGUUGGGGUAAUGGUAACGCGUCUCGCUCAUACGGAGAAGAUUGCGGGUUCGAGUCCCGUACGGAACG [C11G C30G C34A A37C C46U] cannot be ordered by yeast fitness: at most 0.5 for the first, at most 0.5 for the second.

Going from GUUCCGUUGGGGUAAUGGUAACGCGUCUCGCUCCUAAGGAGAAGACUGUGGGUUCGAGUCGCGUACGGAGCG [C11G C30G C49U C61G A70G] to GUUCCGUUGGGGUAAUGGUAACGCGUCUCCCUUCUAAGGAGAAGACUGCGGGUUCGAGCCCCGUACGGAACG [C11G C33U U59C], the yeast fitness rises from at most 0.5 to 0.66.

Compared with GUUCCGUUGGGGUAAUGGUAACGCGUCUCUCUCUUAAGGAGAAGACUGCGGGUUCGAGUCCCGUACGGAACG [C11G C30U C34U], GUUCCGUUGGGGUAAUGGUAACGCGUCUCCCUCGUAAGGAGAAGACUGCGGGUUCGAGUCCCGUACGGAACG [C11G C34G] is higher in yeast fitness: at most 0.5 for the first, 0.524 for the second.

Going from GUUCCGUUGGGGUAAUGGUAACGCGUCUCCCUCAUAAGGAGAAGACUGCGGGUUCGAGUCCCGUACGGAACG [C11G C34A] to GUUCCGUUGGGGUAAUGGUAACGCGUCUCCCUCUUAAGGAGAAGACUGCGGGUUCGAGUCCCGUACGGAACG [C11G C34U], the yeast fitness rises from 0.585 to 0.672.

GUUCCGUUGGGGUAAUGGUAACGCGUCUUCCUCCCCAGGAGAAGACUGCGGGUUCGAGUCCCGUACGGAACG [C11G C29U U35C A36C] and GUUCCGUUGGGGUAAUGGUAACGCGUCUACCUCCGAAGGAGAGGACUGCGGGUUCGAGUCCCGUACGGACCG [C11G C29A U35G A43G A70C] cannot be ordered by yeast fitness: at most 0.5 for the first, at most 0.5 for the second.

Going from GUUCCGUUGGGGUAAUGGUAACGCGUCUCCCUCAUUAGGAGAAGACUACGGCUUCGAGUACUGUACGGAACG [C11G C34A A36U G48A G52C C60A C62U] to GUUCCGUUGGGGUAAUGGUAACGCGUCUCCGUCCUAAGGAGAAGACUGCGGGUUAGAGUCCCGUACGGAACG [C11G C31G C55A], the yeast fitness rises from at most 0.5 to 0.618.

Going from GUUCCGUUGGGGUAAUGGUAACGCGUCUUCCUCCUAAGGAGAAGCCUGCGGGUUCGAGUCCCGUAGGGAACG [C11G C29U A45C C66G] to GUUCCGUUGGGGUAAUGGUAACGCGUCUCCCUCAUAAGGAGAAGACUGCGGGUUCGACUGCCGUACGGAACG [C11G C34A G58C C60G], the yeast fitness rises from at most 0.5 to 0.84.

GUUCCGUUGGGGUAAUGGUAACGCGUCUUCCUCCUAAGGAGAAGACUGCGGGUUCGAGACCCGUACGGUACG [C11G C29U U59A A69U] and GUUCCGUUGGGGUAAUGGUAACGCGUCUACCUCCUAAGGUGAAGACUGCGGGUUCGAGUCCCGUACGGAACG [C11G C29A A40U] cannot be ordered by yeast fitness: at most 0.5 for the first, at most 0.5 for the second.

GUUCCGUUGGGGUAAUGGUAACGCGUCUACCUCCUAAGGAGACGACUGCGGGUUCGAGUCCCGUAAGGAACG [C11G C29A A43C C66A] and GUUCCGUUGGGGUAAUGGUAACGCGUCUCCCUCAUUAGGAGAAGACUGCGGGUUCGAGUACCGUACGGAACG [C11G C34A A36U C60A] cannot be ordered by yeast fitness: at most 0.5 for the first, at most 0.5 for the second.

Compared with GUUCCGUUGGGGUAAUGGUAACGCGUCUCUCUCCUAAGAAGAAGCCUGUGGGUUCGAGUCCCGUACGGAACG [C11G C30U G39A A45C C49U], GUUCCGUUGGGGUAAUGGUAACGCGUCUCCCUCUUAAGGAGCAGACUGCGGGUUCGAGUCACGUACGGAUCG [C11G C34U A42C C61A A70U] is lower in yeast fitness: 0.614 for the first, at most 0.5 for the second.

GUUCCGUUGGGGUAAUGGUAACGCGUUUCCCACCUAAGGAGAAGACUGCGGAUUCGAGUUCCGUACGGACCG [C11G C27U U32A G52A C60U A70C] and GUUCCGUUGGGGUAAUGGUAACGCGUCUCCGUCCUAAGGAGAAGACCGCGGGUUGGAGUCCCGUACGGAACG [C11G C31G U47C C55G] cannot be ordered by yeast fitness: at most 0.5 for the first, at most 0.5 for the second.

GUUCCGUUGGGGUAAUGGUAACGCGUCUUUCUCCUAAGGAGAAGACUGCGGGUACGAGUCCCGUACGGAACG [C11G C29U C30U U54A] and GUUCCGUUGGGGUAAUGGUAACGCGUCUCGGACCUAAGGAGAAGACUGCGGGUUCGAGUCCCGUACGGAACG [C11G C30G C31G U32A] cannot be ordered by yeast fitness: at most 0.5 for the first, at most 0.5 for the second.

GUUCCGUUGGGGUAAUGGUAACGCGUCUCCUUACUAAGGAGAAGACUGCGGGUUCGAGUCCCGUAUGGAACG [C11G C31U C33A C66U] and GUUCCGUUGGGGUAAUGGUAACGCGUCUCCCUCAUAAGGACAAGACUGCGCGUUCAAGUCCCGUACGGAACG [C11G C34A G41C G51C G56A] cannot be ordered by yeast fitness: at most 0.5 for the first, at most 0.5 for the second.

GUUCCGUUGGGGUAAUGGUAACGCGUCUCCCUACUAAGGAGAAGACUGCCGGUUCGAGUCCCGUACGGAACG [C11G C33A G50C] and GUUCCGUUGGGGUAAUGGUAACGCGUCUGCCUCCUAAGGAGAAGUCUGCGGGUUCGAGUCCCGUACGGAACG [C11G C29G A45U] cannot be ordered by yeast fitness: at most 0.5 for the first, at most 0.5 for the second.

First: GUUCCGUUGGGGUAAUGGUAACGCGUCUUCCUCCUAAGGAGAAGACUGCGGGUUCGAGUCACGUCCGGAACG [C11G C29U C61A A65C]
Second: GUUCCGUUGGGGUAAUGGUAACGCGUCUCUCUCCUAAGGAGAAGACUGCGGGUUCGAGUCCCGUGCGGAACG [C11G C30U A65G]
The yeast fitness of the first is lower: at most 0.5 for the first, 0.595 for the second.

GUUCCGUUGGGGUAAUGGUAACGCGUCUGCGUCCUAAGGAGAAGACUGCGGGUCCGAGUCCCGAACGGAACG [C11G C29G C31G U54C U64A] and GUUCCGUUGGGGUAAUGGUAACGCGUCUCCCUCGUAAGGAGAAGACUGCGGGUUCGAGUCCCGUUCGGAACG [C11G C34G A65U] cannot be ordered by yeast fitness: at most 0.5 for the first, at most 0.5 for the second.

Compared with GUUCCGUUGGGGUAAUGGUAACGCGUCUCCAUCCUAAGAAGAAGACUACGGGUUCGAGUCUCGUCCGGAACG [C11G C31A G39A G48A C61U A65C], GUUCCGUUGGGGUAAUGGUAACGCGUCUCGCUCCUAAGGAGAAGACUGCGGGUUCGAGUCCCGUACGGAACG [C11G C30G] is lower in yeast fitness: 0.56 for the first, at most 0.5 for the second.

GUUCCGUUGGGGUAAUGGUAACGCGUCUCUCUCCUAAGGAGAAGACUGCGGGUUCGAGUCCCGUACGGAACG [C11G C30U] showed a yeast fitness of 0.643.
